Laboratory results taken from ChEMBL document CHEMBL4513216, “Probing the Open Global Health Chemical Diversity Library for Multistage-Active Starting Points for Next-Generation Antimalarials” (ACS Infect Dis, 2020).

Experiment: Toxicity liver stage against HepG2, at 10uM
Format: cell-based
Design: test concentration 10 uM, cell line HepG2-A16-CD81EGFP
Conditions: human, HepG2-A16-CD81EGFP cells; read-out: INHIBITION
In short: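 Uninfected HepG2-A16-CD81EGFP cells, 3 × 10^3 per well, 1536-well, plated on prespotted compound at 10 μM final, parasite-free screening media added to match infected plates; puromycin 10 μM positive, DMSO 0.5% negative; run in parallel with 48 h PbLuc assay at 37 °C, 5% CO2; viability by CellTiter-Glo luminescence, normalized to controls.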

Structure (SMILES)	cytotoxicity at 10 µM [%]
Cc1nc(C)n(C2CCCN(C(=O)c3csnn3)C2)n1 (configuration not stated)	-5.48
COC(=O)CCN(C)C(=O)c1csc(Cc2ccccc2F)n1	9.38
CS(=O)(=O)N1C[C@H]2CC[C@@H](C1)N(C(=O)Cn1nc3ccccc3n1)C2	10.8
CSCC[C@H](NC(=O)Cn1ccc2c(Br)cccc21)C(=O)O	-2.94
Cc1cnn(CC2CCCN2C(=O)c2c(C)noc2C(C)C)c1 (configuration not stated)	-0.502
CCCc1ccc2oc(C(=O)N3CCCN(C)CC3)c(C)c2c1	-8.3
CC(C)CNC(=O)c1cc(C2CC2)nc2c1c(C1CCCN1)nn2C (configuration not stated)	15.9
Cn1cc(S(=O)(=O)N2CCCC2CC(=O)c2cccs2)cn1 (configuration not stated)	-8.08
O=C1COC2(CCN(Cc3ccncc3)CC2)CN1CC1CC1	-3.84
CCc1cnc(CNc2ccc(C(=O)NCc3ccco3)cc2C)o1	-0.375
Cc1ncsc1CN1CC(C)(C2CC2)CC1=O (configuration not stated)	0.832
CN(C)CC(=O)N1CCc2sc(C(=O)NCC3CC3)cc21	1.68
CC(C)CN1CCc2[nH]nc(C(=O)N3CCCC3)c2C1	-98.9
CCOC(=O)C(C)NC(=O)CCc1ccc(F)cc1 (configuration not stated)	-9.92
O=C(Cc1cccs1)N1Cc2nc(CN3CCCC3)oc2C1	-2.87
O=C(O)[C@H]1CN(Cc2ccccc2)C[C@@H]1C(=O)c1ccccc1	5.76
Cc1ccc(Oc2ncccc2CNC2CCCCC2)cn1	-8.59
CN(CCCC1CCCO1)C(=O)c1cccc(C#N)c1 (configuration not stated)	-7.52
CC(C)CSCCCNC(=O)C1CCC1	-4.47
CC1N(CC2CC2)C(=O)COC12CCN(C(=O)c1cnccn1)CC2 (configuration not stated)	-2.57
CCc1ccc(-c2cn3c(C(=O)NCC(C)C(=O)NC)csc3n2)cc1 (configuration not stated)	9.21
CC(C)Cn1cncc1-c1nc2c([nH]1)CCCNC2=O	15
Cc1cc(N2CCOC(c3ccncn3)C2)ncn1 (configuration not stated)	2.91
CC(=O)Nc1ccc(CNc2cccc(CS(C)(=O)=O)c2)cc1	-6.91

Structure (SMILES)	cytotoxicity at 10 µM [%]
COc1ccccc1OCc1nc(C(C)C)no1	14
OC(CNCc1ccccc1C(F)(F)F)c1ccccc1 (configuration not stated)	-4.63
Cc1nc(C2(NCC(=O)NC(=O)NCc3cccs3)CCCCC2)no1	-9.52
CC(=O)c1cc(CC(=O)NCc2cccc(F)c2F)cs1	2.95
CC1CCN(C(=O)c2occc2COc2cccc(C#N)c2)CC1	0.106
CCc1cc(NCC(O)CN2CCCCC2)n2ncnc2n1 (configuration not stated)	-7.45
Cc1nn(C)c(C)c1CCNC(C)c1ccc(-n2ccnc2C)cc1 (configuration not stated)	31.6
N#Cc1cc(C#N)c(SCC(=O)NCc2ccc(F)cc2)nc1N	0.0723
Cc1nn(CCC(=O)NC2CCS(=O)(=O)C2)c(C)c1Br (configuration not stated)	0.549
c1cnnc(N2CCCC2CNCCc2cccs2)c1 (configuration not stated)	-0.555
COc1ccc(C)c(NC(=O)NCc2cccc(N(C)C)n2)c1	6.13
CN(Cc1ccc2c(c1)OCO2)C(=O)c1ccc(C2CCCNC2)cc1 (configuration not stated)	-11.8
Cc1cccc2c1OCCCC2NCc1nccn1Cc1ccccc1 (configuration not stated)	1.38
Cc1c(C2N3CC4(C(C)C)CN2CC(C(C)C)(C3)C4=O)[nH]c(=O)[nH]c1=O (configuration not stated)	8.71
COC[C@]1(O)CCN(c2cc(N3CCOCC3)ncn2)CC1(C)C	-3.81
CCN(CC)S(=O)(=O)N1CCCC(c2nccn2Cc2cccnc2)C1 (configuration not stated)	7.07
Cc1nc(C)n(CC2CCCN2c2ncnc3sc(C)c(C)c23)n1 (configuration not stated)	21.4
CCOc1ccc2oc(-c3cnn(C)c3C)c(O)c(=O)c2c1	7.72
COc1cccc(-c2cc(C(=O)N3N=C(C)CC3(O)C(F)F)[nH]n2)c1 (configuration not stated)	8.46
NCC(CO)Cc1ccc(C(F)(F)F)cc1 (configuration not stated)	4.42
Cc1cc(-c2cnc(NC3CCCC3)nc2-c2ccc(C)o2)on1	-22.4
CN(C)CC(=O)N1CC2(CCN(C(=O)Nc3ccccc3)C2)C1	4.17
CCOc1ccc(C(=O)NC2CC2)cc1C	8
